The source of these data is ChEMBL document CHEMBL3813640, “Design and synthesis of potent and selective pyridazin-4(1H)-one-based PDE10A inhibitors interacting with Tyr683 in the PDE10A selectivity pocket” (Bioorg Med Chem, 2016).

In general, IC50 refers to the point on the concentration scale where inhibition reaches its midpoint.

The target of this experiment is cAMP and cAMP-inhibited cGMP 3',5'-cyclic phosphodiesterase 10A (Homo sapiens, UniProt Q9Y233). The experiment in a line: Inhibition of human full length PDE10A2 expressed in African green monkey COS7 cells using [3H]cGMP as substrate preincubated for 30 mins followed by substrate addition measured after 60 mins by scintillation proximity assay. Type of experiment: cell-based, COS-7. The method, boiled down:
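Full-length human PDE10A2 from transfected COS-7 cells, held at -70 °C. [³H]cGMP added, 60 min at rt, stopped with yttrium SPA beads containing ZnSO₄. Counted after ≥120 min settling. Inhibition set against DMSO (0%) and 10 µM papaverine (100%) wells. Duplicate or triplicate.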
Background: Scintillation proximity formats need no separation of bound from free tracer.

Chain of cAMP and cAMP-inhibited cGMP 3',5'-cyclic phosphodiesterase 10A (Q9Y233 whole entry): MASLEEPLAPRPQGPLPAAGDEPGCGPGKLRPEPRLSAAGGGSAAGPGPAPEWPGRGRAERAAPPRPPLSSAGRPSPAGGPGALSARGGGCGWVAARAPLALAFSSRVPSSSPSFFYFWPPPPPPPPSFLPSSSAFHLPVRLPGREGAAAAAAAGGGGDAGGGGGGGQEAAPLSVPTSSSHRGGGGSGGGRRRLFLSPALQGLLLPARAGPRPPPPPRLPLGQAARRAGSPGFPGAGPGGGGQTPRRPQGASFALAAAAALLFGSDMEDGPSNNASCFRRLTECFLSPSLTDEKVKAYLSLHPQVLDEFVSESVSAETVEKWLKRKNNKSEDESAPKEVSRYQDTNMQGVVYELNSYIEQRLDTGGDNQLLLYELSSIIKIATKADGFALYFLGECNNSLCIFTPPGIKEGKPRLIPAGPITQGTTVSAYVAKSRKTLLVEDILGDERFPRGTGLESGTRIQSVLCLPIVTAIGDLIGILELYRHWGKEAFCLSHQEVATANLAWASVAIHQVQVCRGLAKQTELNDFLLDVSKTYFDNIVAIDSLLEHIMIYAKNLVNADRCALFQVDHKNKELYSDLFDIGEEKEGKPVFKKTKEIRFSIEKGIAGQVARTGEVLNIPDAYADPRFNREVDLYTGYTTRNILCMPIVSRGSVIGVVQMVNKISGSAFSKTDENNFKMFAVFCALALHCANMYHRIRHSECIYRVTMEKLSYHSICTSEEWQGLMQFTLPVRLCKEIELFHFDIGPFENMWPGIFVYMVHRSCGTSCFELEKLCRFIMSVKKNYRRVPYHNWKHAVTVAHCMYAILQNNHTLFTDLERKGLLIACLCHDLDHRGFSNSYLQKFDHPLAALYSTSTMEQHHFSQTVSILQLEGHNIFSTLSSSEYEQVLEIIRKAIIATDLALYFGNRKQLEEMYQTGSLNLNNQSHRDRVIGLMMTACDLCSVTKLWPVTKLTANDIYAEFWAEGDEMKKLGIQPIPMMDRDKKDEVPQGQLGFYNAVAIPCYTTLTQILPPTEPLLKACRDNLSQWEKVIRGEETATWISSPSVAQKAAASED

`COc1cn(CC2CC2)nc(-c2ccnn2-c2ccccc2)c1=O`: the IC50 came out at 170 nM.
Regarding `COc1cn(C)nc(-c2ccnn2-c2ccccc2)c1=O`, the IC50 was determined as 1000 nM.
The molecule `Cn1c(COc2cn(CC3CC3)nc(-c3ccnn3-c3ccccc3)c2=O)nc2ccccc21` registered an IC50 of 2800 nM.
The value for `Cn1c(CCOc2cn(CC3CC3)nc(-c3ccnn3-c3ccccc3)c2=O)nc2ccccc21` was 25 nM; that for `COc1cn(-c2ccccc2)nc(-c2ccnn2C)c1=O` was 2400 nM.
`Cn1c(OCCOc2cn(CC3CC3)nc(-c3ccnn3-c3ccccc3)c2=O)nc2ccccc21` had an IC50 of 4.1 nM.
With `Cn1c(CCCOc2cn(CC3CC3)nc(-c3ccnn3-c3ccccc3)c2=O)nc2ccccc21` the figure was 0.81 nM; with `O=c1c(OCCN2CCn3c2nc2ccccc23)cn(CC2CC2)nc1-c1ccnn1-c1ccccc1`, 0.76 nM.
Consider `COc1cn(C2CC2)nc(-c2ccnn2-c2ccccc2)c1=O`, for which the IC50 was found to be 130 nM.
Regarding `COc1cn(CC(F)(F)F)nc(-c2ccnn2-c2ccccc2)c1=O`, the IC50 turned out to be 550 nM.
In turn, `Cn1c(CCCCOc2cn(CC3CC3)nc(-c3ccnn3-c3ccccc3)c2=O)nc2ccccc21` showed an IC50 of 760 nM.
